Assays:
[1] = molecular target: Toll-like receptor 1/2 (Homo sapiens, UniProt O60603+Q15399); experiment: Agonist activity at TLR1/TLR2 in human THP-1 derived macrophages assessed as stimulation of TNF alpha release measured for 4 hrs by ELISA based assay relative to diprovocim-1; format: cell-based; design: Activity: concentration or dose not given beside the values
Outline: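 THP-1 cells differentiated with 100 nM PMA in RPMI/10% FBS for 24 h, washed, then rested 24 h in fresh medium. Seeded at 0.5 × 10⁵ cells/well and exposed to graded compound concentrations for 4 h, with final DMSO held at 0.1%. LPS served as positive control and DMSO as negative control. Supernatant human TNF-α was read by ELISA. EC50 from duplicate means.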

[2] = molecular target: Toll-like receptor 1/2 (Mus musculus) (UniProt Q9QUN7+Q9EPQ1); experiment: Agonist activity at TLR1/TLR2 in wild type C57BL/6J mouse macrophages assessed as stimulation of TNF alpha release measured for 4 hrs by ELISA based assay relative to diprovocim-1; format: cell-based; design: Activity: concentration or dose not given beside the values; settings: Macrophage, filed as agonist
Outline: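 Thioglycolate-elicited peritoneal macrophages from wild type C57BL/6J mice, harvested by PBS lavage 4 d after i.p. 4% thioglycolate. Cultured in DMEM/10% FBS at 37 °C, 5% CO2, seeded at 1 × 10⁵ cells/well and exposed to graded compound concentrations for 4 h, with final DMSO ≤0.5% held constant. LPS served as positive control. Supernatant mouse TNF-α was read by ELISA. EC50 from duplicate means.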

Activity ([1]; filed as agonist) [%]	Activity [2] [%]	Activity [1] [%]	Structure (SMILES)
100	60		O=C(CNC(=O)c1ccc(C(=O)O)cc1)OCCCCCCCCCCCCNC(=O)[C@@H]1CN(C(=O)c2ccc(C(=O)N3C[C@@H](C(=O)N[C@H]4C[C@@H]4c4ccccc4)[C@H](C(=O)N[C@H]4C[C@@H]4c4ccccc4)C3)cc2)C[C@H]1C(=O)N[C@H]1C[C@@H]1c1ccccc1
120	180		C#CCCCCCCCCCCCCNC(=O)[C@@H]1CN(C(=O)c2ccc(C(=O)N3C[C@@H](C(=O)N[C@H]4C[C@@H]4c4ccccc4)[C@H](C(=O)N[C@H]4C[C@@H]4c4ccccc4)C3)cc2)C[C@H]1C(=O)N[C@H]1C[C@@H]1c1ccccc1
90	110		CC(C)(C)OC(=O)/C=C/C(=O)NCC(=O)OCCCCCCCCCCCCNC(=O)[C@@H]1CN(C(=O)c2ccc(C(=O)N3C[C@@H](C(=O)N[C@H]4C[C@@H]4c4ccccc4)[C@H](C(=O)N[C@H]4C[C@@H]4c4ccccc4)C3)cc2)C[C@H]1C(=O)N[C@H]1C[C@@H]1c1ccccc1
110	120		NC(=O)CCCCCCCCCCCNC(=O)[C@@H]1CN(C(=O)c2ccc(C(=O)N3C[C@@H](C(=O)N[C@H]4C[C@@H]4c4ccccc4)[C@H](C(=O)N[C@H]4C[C@@H]4c4ccccc4)C3)cc2)C[C@H]1C(=O)N[C@H]1C[C@@H]1c1ccccc1
70	120		CC(C)(C)OC(=O)NCCCCCCCCCCCCNC(=O)[C@@H]1CN(C(=O)c2ccc(C(=O)N3C[C@@H](C(=O)N[C@H]4C[C@@H]4c4ccccc4)[C@H](C(=O)N[C@H]4C[C@@H]4c4ccccc4)C3)cc2)C[C@H]1C(=O)N[C@H]1C[C@@H]1c1ccccc1
100	300		O=C(CNC(=O)OCC(Cl)(Cl)Cl)OCCCCCCCCCCCCNC(=O)[C@@H]1CN(C(=O)c2ccc(C(=O)N3C[C@@H](C(=O)N[C@H]4C[C@@H]4c4ccccc4)[C@H](C(=O)N[C@H]4C[C@@H]4c4ccccc4)C3)cc2)C[C@H]1C(=O)N[C@H]1C[C@@H]1c1ccccc1
	50	30	[N-]=[N+]=NCCCCCCCCCCCCNC(=O)[C@@H]1CN(C(=O)c2ccc(C(=O)N3C[C@@H](C(=O)N[C@H]4C[C@@H]4c4ccccc4)[C@H](C(=O)N[C@H]4C[C@@H]4c4ccccc4)C3)cc2)C[C@H]1C(=O)N[C@H]1C[C@@H]1c1ccccc1
100	140		CC(C)(C)OC(=O)CCOCCOCCOCCNC(=O)CCCCCCCCCCCNC(=O)[C@@H]1CN(C(=O)c2ccc(C(=O)N3C[C@@H](C(=O)N[C@H]4C[C@@H]4c4ccccc4)[C@H](C(=O)N[C@H]4C[C@@H]4c4ccccc4)C3)cc2)C[C@H]1C(=O)N[C@H]1C[C@@H]1c1ccccc1
130	120		N#CCC(=O)OCCCCCCCCCCCCNC(=O)[C@@H]1CN(C(=O)c2ccc(C(=O)N3C[C@@H](C(=O)N[C@H]4C[C@@H]4c4ccccc4)[C@H](C(=O)N[C@H]4C[C@@H]4c4ccccc4)C3)cc2)C[C@H]1C(=O)N[C@H]1C[C@@H]1c1ccccc1
100	210		CC(C)(C)OC(=O)N[C@@H](CCC(=O)OCc1ccccc1)C(=O)OCCCCCCCCCCCCNC(=O)[C@@H]1CN(C(=O)c2ccc(C(=O)N3C[C@@H](C(=O)N[C@H]4C[C@@H]4c4ccccc4)[C@H](C(=O)N[C@H]4C[C@@H]4c4ccccc4)C3)cc2)C[C@H]1C(=O)N[C@H]1C[C@@H]1c1ccccc1
110	230		O=C(NCCCCCCCCCCCCOCc1ccc([N+](=O)[O-])cc1)[C@@H]1CN(C(=O)c2ccc(C(=O)N3C[C@@H](C(=O)N[C@H]4C[C@@H]4c4ccccc4)[C@H](C(=O)N[C@H]4C[C@@H]4c4ccccc4)C3)cc2)C[C@H]1C(=O)N[C@H]1C[C@@H]1c1ccccc1
90	110		O=C(NCCCCCCCCCCCCO)[C@@H]1CN(C(=O)c2ccc(C(=O)N3C[C@@H](C(=O)N[C@H]4C[C@@H]4c4ccccc4)[C@H](C(=O)N[C@H]4C[C@@H]4c4ccccc4)C3)cc2)C[C@H]1C(=O)N[C@H]1C[C@@H]1c1ccccc1
